The values below come from PubChem BioAssay AID504486 (The Scripps Research Institute Molecular Screening Center, 2011).

Activity calls are given as the source filed them.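 How the source made its calls: active means mass spectrometry shows covalent labeling of the catalytic serine in PAFAH2, a platelet-activating factor hydrolase; inactive means no covalent labeling of that serine detected.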

The target in the assay is Platelet-activating factor acetylhydrolase 2, cytoplasmic (Homo sapiens) (UniProt Q99487). In words: PAFAH2 active-site binding mode – biophysical, LC-MS/MS, purified enzyme, mechanism study for PAFAH2 inhibitor project, late-stage follow-up (AID 504486). The settings on record: purified PAFAH2, LC-MS/MS active-site serine labeling. The method in brief: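 System: purified human recombinant PAFAH2 enzyme. Compound: single dose, 200 µM final inhibitor, DMSO vehicle. Schedule: 30 min compound exposure at room temperature. Measured by: LC-MS/MS peptide mapping of serine adduct. Evaluation: active-site serine covalent modification, yes or no. Benchmarks: DMSO-only enzyme sample.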

Turning to `O=C(N1CCCC1)n1ncc(-c2ccc(-c3ccccc3)cc2)n1`, the result was active.
